Source: PubChem BioAssay
aDG glyco up: activators of alpha-DG glycosylation, primary screen, uHTS, Pro5-aDG cells, AlphaScreen. 360,000 tested, 0.22% active. alpha-DG glycosylation AlphaScreen (IIH6); 0% Pro5, 100% B10-LARGE cell signal. activation, % at 10 µM. AID 624168, 2012;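 active = activation of at least 8% versus controls, or a plate z-score of at least 8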;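 also: Pro5 are CHO cells carrying HIG-tagged alpha-DG that lacks glycosylation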
CaV13 FRET inh: Primary screen for inhibitors of IQ motif and Ca2+-dependent inactivation inhibitor domain binding in CACNA1D, Förster resonance energy transfer in living cells, … | HEK cells, CFP/YFP FRET ICDI-IQ, plate reader, 10 min; percent FRET-ratio fall versus neutral wells | inhibition, % at 12.3 µM | 340,000 tested, 0.098% active | AID 743397;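 active = mean replicate inhibition of at least 30% and at least 1% of replicates passing that level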;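 also: 0% = median of the neutral control wells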
GRK2 inh: compounds blocking aptamer binding on GRK2 – biochemical, human GRK2, bead flow cytometry, HTS, primary screen; Beta-adrenergic receptor kinase 1 (Homo sapiens), P25098; FAM-aptamer displacement from GRK2; inhibition of aptamer binding, % at 10 µM; 330,000 tested, 0.59% active; AID 488847, 2010;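 active = inhibition of aptamer binding above 40%, roughly 3 SD of noise, on plates passing a quality check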;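 also: median bead fluorescence of bound FAM aptamer so fluorescent compounds give negative values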
proCasp3 act: activators of human procaspase-3 D3A mutant, primary screen, biochemical, absorbance, PC-3 D3A mutant, single concentration; Caspase-3 (Homo sapiens), P42574; recombinant procaspase-3 D3A, Ac-DEVD-pNA absorbance 405 nm; activation, % at 8.5 µM; 330,000 tested, 0.11% active; AID 463141, 2010;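 active = activation above the mean of all tested compounds plus 3 SD, cut at about 21% in these data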;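 also: 0% = DMSO alone and 100% = DMSO wells spiked with extra 5 µM PC-3 D3A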
Target sequence (P42574 whole entry D9A/D28A/D175A): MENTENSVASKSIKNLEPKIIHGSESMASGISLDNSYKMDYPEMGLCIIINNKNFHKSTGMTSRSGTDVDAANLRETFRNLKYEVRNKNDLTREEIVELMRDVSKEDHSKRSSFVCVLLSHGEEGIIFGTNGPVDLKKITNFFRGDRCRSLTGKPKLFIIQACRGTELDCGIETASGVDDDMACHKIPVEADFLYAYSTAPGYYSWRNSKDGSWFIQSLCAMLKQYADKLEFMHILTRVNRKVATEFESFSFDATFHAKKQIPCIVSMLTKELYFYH
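System: Procaspase-3 D3A mutant. Medium: Zinc-free 300 mM NaCl, 50 mM HEPES, 0.01% Triton X-100. Schedule: 1 h preincubation plus 2 h reaction at 25 °C. Measured by: 405 nm absorbance of p-nitroaniline, reads at 0 and 120 min. Read-out: percent activation relative to control range.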
T cell HTS: modulators of CD8 T cell-vesicle binding, primary screen, mouse 2C CD8+ T cells, flow cytometry; 2C CD8+ T cell-vesicle binding; stronger effect = lower value; response (vesicle binding), % at 7 µM; 330,000 tested, 0.068% active; AID 2052, 2009;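 active = response, share of CD8 T cells binding vesicles, and their 90th percentile fluorescence all below set limits, cut at about 80% in these data, passing the limit was not always enough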;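 also: values below 100% mean blocked vesicle binding to the CD8+ T cells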
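Material: 2C TCR transgenic mouse naive CD8+ T cells, MACS-purified. Also added: QL9-charged Drosophila Ld/ICAM-1/B7-1 vesicles. Timing: binding 1.5 h at 37 °C. Measured by: high-throughput flow cytometry with anti-B7-1 and anti-CD8 staining. Read-out: percent CD8+ FL2 mean versus row control. Controls: Unloaded micro-vesicles (low), QL9 vesicles with 0.7% DMSO (high).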
proCasp7 act: procaspase-7 activators, primary screen, counter-screen for procaspase-3 activator project, biochemical, absorbance, HTS, human; Caspase-7 (Homo sapiens), P55210; recombinant procaspase-7, Ac-DEVD-pNA absorbance 405 nm; D23A/D198A/D206A triple mutant, cannot self-cleave; scale: DMSO 0, 5 µM enzyme 100; activation, % at 8.5 µM; 330,000 tested, 0.093% active; AID 463210, 2010;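 active = percent activation above the screen-wide mean plus 3 SD, cut at about 25% in these data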
Target sequence (P55210 whole entry D23A/D198A/D206A): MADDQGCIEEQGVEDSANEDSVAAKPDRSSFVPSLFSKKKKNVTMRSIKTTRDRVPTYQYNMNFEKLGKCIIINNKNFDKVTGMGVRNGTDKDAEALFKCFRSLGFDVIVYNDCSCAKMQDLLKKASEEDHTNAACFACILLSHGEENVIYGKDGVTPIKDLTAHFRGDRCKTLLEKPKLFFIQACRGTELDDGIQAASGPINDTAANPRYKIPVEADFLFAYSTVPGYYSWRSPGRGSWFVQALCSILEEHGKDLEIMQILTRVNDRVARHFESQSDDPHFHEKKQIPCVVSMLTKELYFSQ
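signal = Epi-absorbance of released pNA at 405 nm, two timepoints | assay system = Uncleavable procaspase-7 mutant enzyme | reagent = Ac-DEVD-pNA substrate, 400 µM as added | times = 1 h enzyme–compound preincubation and 2 h substrate reaction, both 25 °C | benchmarks = low DMSO alone, high DMSO plus 5 µM PC-7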
aDG conf: alpha-DG glycosylation enhancers, retest, confirmation, single concentration, Pro5-aDG cells | IIH6 AlphaLISA; scaled to LARGE-overexpressing B10 cells as 100% | shares compounds with aDG glyco up | activation, % at 10 µM (by protocol) | 600 tested, 17% active;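 active = activation of at least 7% in one or more replicates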;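 also: cells exposed to compound for two days before detection; 0% = DMSO-treated Pro5 cells and 100% = DMSO-treated B10-LARGE cells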
The depositor's hits bear a star; i = inactive; x = no result given; ! = repeats disagree. Only some compounds are listed: those with a hit (about 1.1% of all), similar ones and a draw of the others.

SMILES	aDG glyco up	CaV13 FRET inh	GRK2 inh	proCasp3 act	T cell HTS	proCasp7 act	aDG conf
CC(C)NC(=S)N/N=C1\CCCCC1C1CCCCC1 (stereo not drawn)	7.2*	-5.7	0.0	-15.5	593.4	-6.8	0.1
COc1nc(N)c(S(=O)(=O)c2ccc(C)cc2)cc1C#N	0.1	-8.7	11.0	11.1	591.8	4.5	x
CCCCNC(=O)c1cc2c(=O)n3cccc(C)c3nc2n(CCN2CCOCC2)c1=N	1.0	x	0.0	-13.0	306.2	-4.3	x
CCn1cc(C(=O)NN)c(=O)c2cc(F)c(N3CCOCC3)cc21	-0.1	-2.8	1.0	0.6	288.0	17.5	x
Cc1ccc(N(CC(=O)Nc2ccc3c(c2)OCCO3)S(C)(=O)=O)cc1	0.0	-5.4	3.0	3.7	831.4	3.8	x
Cc1ccc(NC(=O)Nc2ccc3c(c2)OCO3)c(OC(F)F)c1	-0.1	-6.5	0.0	x	333.6	x	x
O=C(Nc1ccc(Cl)cc1)N1CCCN(Cc2ccc(F)cc2)C1	7.8*	-3.8	0.0	1.5	319.0	6.6	1.2
CCN(CC)S(=O)(=O)c1cccc(NC(=O)COC(=O)C2CC3C=CC2C3)c1 (stereo not drawn)	0.0	-7.8	2.0	2.4	151.7	-6.8	x
COC(=O)[C@@]1(Cc2ccc(F)cc2)[C@H]2c3cc(C(=O)N4CCCC4)n(CCSCCO)c3C[C@H]2CN1C(=O)c1ccccc1	5.6*	-6.8	x	x	x	x	-0.2
O=C(CSc1nnnn1C1CCCCC1)Nc1ccccc1F	0.0	3.9	0.0	1.6	64.0	8.1	x
Cc1nc2ccccc2c(=O)n1/N=C/c1ccccc1	0.1	x	0.0	-1.8	355.0	0.6	x
CCCCn1c(/N=C/c2ccc(N(C)C)cc2)nc2ccccc21	4.9*	-4.2	2.0	0.0	388.5	9.6	-1.1
NC(=O)c1cc2ccccc2oc1=NCc1ccccc1	-0.2	x	1.0	7.2	371.5	19.4	x
CC(C)NC(=O)Cn1cc(C(=O)C2CC2)c2ccccc21	11.3*	-18.9	0.0	0.7	264.5	-10.3	-0.1
COc1ccc(NC(=O)Cn2c(C)cc(=O)c3ccccc32)cc1	7.8*	-2.8	0.0	2.4	173.9	0.8	-0.2
CN1CCCC1CCNc1ccc2sc3ccccc3c(=O)c2c1 (stereo not drawn)	0.5	-29.5	0.0	-1.4	i	7.8	x
C/C=C/c1ccc(OCCCNC2CCCC2)c(OC)c1	9.6*	-3.2	3.0	-2.8	394.8	-4.4	11.6*
c1ccc(CSc2nnc(Cc3ccccc3)o2)cc1	0.0	-6.4	0.0	4.1	342.9	-8.8	x
Cc1cc(N2CCN(CC(C)(C)O)C[C@H]2C)ccc1N1CCN(CC(C)(C)O)[C@@H](C)C1	x	-11.0	x	x	x	x	x
Cc1ccn2c(NC3CCCCC3)c(-c3cccc(SC4CCCCC4)c3)nc2c1	5.7*!	-9.4	0.0	-26.3	249.8	-4.3	1.0
CCCc1c(Cc2cccc(F)c2)ncn1CCc1ccccc1OC	x	-12.0	x	x	x	x	x
O=C1C(Cl)=C(NCc2ccco2)C(=O)c2ccccc21	10.8*	-10.0	x	x	x	x	10.2*
COCCNC(=S)N/N=C(\C)c1ccc(O)cc1	7.4*	-7.5	1.0	10.4	179.6	-8.9	0.5
COc1cccc(S(=O)(=O)NCc2ccc(C(=O)Nc3cccc(Cl)c3)cc2)c1	4.7*	-0.3	0.0	4.2	452.8	1.7	1.5
CCc1ccccc1NC(=O)c1ccc([N+](=O)[O-])s1	12.6*	-6.2	2.0	3.0	221.7	7.1	1.4
SMILES	aDG glyco up	CaV13 FRET inh	GRK2 inh	proCasp3 act	T cell HTS	proCasp7 act	aDG conf
O=c1cc(O)cc2n1CCC2	-0.2	-2.8	x	x	x	x	x
COc1ccc(C2CC(=O)C(c3ccc(C#N)cc3)=CN2Cc2ccccc2)cc1 (stereo not drawn)	x	-4.5	x	x	x	x	x
Cc1nc2cc(NC(=O)c3ccc([N+](=O)[O-])s3)ccc2s1	10.7*	-5.8	0.0	-8.0	173.7	7.6	5.1*
CC(=O)Oc1ccc(N(C(C)=O)S(=O)(=O)c2ccc(C)cc2C)c2ccccc12	4.9*	-1.9	0.0	x	308.4	x	2.6
Cn1cnc([N+](=O)[O-])c1Oc1ccc2ccccc2c1	4.7*	-5.1	0.0	-8.3	107.0	-8.2	-0.7
C[C@@H]1OC(C2CCCCC2)N(C)[C@H]2C[C@H]3c4[nH]c5cccc(-c6ccccc6)c5c4CCN3C(=O)[C@@H]12 (stereo partly drawn)	x	-4.1	x	x	x	x	x
Cc1ccc(C(=O)NNC(=O)C2CC2)cc1Br	-0.3	-5.1	5.0	12.5	0.0	0.6	x
CCOc1ccc(-n2cc(C(=O)NCc3ccco3)c3cc(OC)c(OC)cc3c2=O)cc1	-0.5	-4.5	3.0	-2.3	196.8	7.4	x
C=CCNCC(=O)N1N=C(c2ccc3ccccc3c2)CC1c1ccc(OC)cc1 (stereo not drawn)	5.8*	-4.5	0.0	6.9	405.3	-11.3	0.9
CCOC(=O)N/N=C\c1ccc([N+](=O)[O-])s1	6.5*	2.7	0.0	-2.3	120.2	1.1	4.7*
CCNc1nc(SC(C)C(=O)OC)nc(N2CCOCC2)n1 (stereo not drawn)	66.0*	-5.1	0.0	4.8	430.9	-6.5	-0.9
C=CCNC(=S)N/N=C(\C)c1ccc(OC)cc1	11.6*	-5.3	0.0	-5.9	91.0	-4.7	1.3
Cc1ccc(NC(=O)c2cncc(Br)c2)c([N+](=O)[O-])c1	45.0*	-2.9	1.0	-2.7	242.8	4.5	-0.9
Cc1ccc(C(=O)NCC(C)(C)N2CCOCC2)s1	0.0	-4.6	3.0	6.4	342.8	6.3	x
